Results reported in ChEMBL document CHEMBL1154609, “Synthesis and antibacterial activity of isothiazolyl oxazolidinones and analogous 3(2H)-isothiazolones” (Eur J Med Chem, 2010).
In brackets after ≈: the same amount, converted by molar mass.

Key:
[1] = test system: Staphylococcus aureus; assay: Antibacterial activity against Staphylococcus aureus ATCC 29737 after 18 hrs by agar dilution method; type: functional; conditions: ATCC 29737, 18 h
Method in brief: (§1)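 Agar dilution on Mueller Hinton agar; inoculum about 10^6 CFU/mL applied to plates with twofold serial dilutions of compound in distilled water, 0.01 to 100 μg/mL; 37 °C, 18 h. DMSO-supplemented medium at matching dilution run as solvent control. MIC = lowest concentration giving no visible growth on the plate.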

[2] = test system: Staphylococcus epidermidis; assay: Antibacterial activity against Staphylococcus epidermidis ATCC 12229 after 18 hrs by agar dilution method; type: functional; conditions: ATCC 12229, 18 h; method in brief: as §1
[3] = test system: Escherichia coli; assay: Antibacterial activity against Escherichia coli ATCC 8739 after 18 hrs by agar dilution method; type: functional; conditions: ATCC 8739, 18 h; method in brief: as §1
[4] = test system: Salmonella typhimurium; assay: Antibacterial activity against Salmonella Typhimurium ATCC 1639 after 18 hrs by agar dilution method; type: functional, Salmonella enterica subsp. enterica serovar Typhimurium; conditions: Salmonella enterica, ATCC 1639, 18 h; method in brief: as §1
[5] = test system: Pseudomonas aeruginosa; assay: Antibacterial activity against Pseudomonas aeruginosa ATCC 9027 after 18 hrs by agar dilution method; conditions: ATCC 9027, 18 h
[6] = test system: Staphylococcus aureus; assay: Antibacterial activity against methicillin-resistant Staphylococcus aureus isolate 2 after 18 hrs by agar dilution method; type: functional; conditions: isolate 2, 18 h
Method in brief: (§2)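 Agar dilution on Mueller Hinton agar. Inoculum about 10^6 CFU/mL applied to plates holding two-fold serial dilutions of compound in distilled water, 0.01 to 100 μg/mL. Incubated 37 °C for 18 h. DMSO solvent control included. MIC taken as the lowest concentration giving no visible growth on the plate.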

[7] = test system: Staphylococcus aureus; assay: Antibacterial activity against methicillin-resistant Staphylococcus aureus isolate 1 after 18 hrs by agar dilution method; type: functional; conditions: isolate 1, 18 h; method in brief: as §2
[8] = Cytotoxicity against mouse NIH/3T3 cells after 24 hrs by MTT assay; type: cell-based; conditions: NIH3T3, 24 h
Method in brief: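 NIH/3T3 normal mouse fibroblasts exposed to compounds for 24 h; viability read by MTT colorimetric assay.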

| SMILES | MIC [1] [µg/mL] | MIC [2] [µg/mL] | MIC [3] [µg/mL] | MIC [4] [µg/mL] | MIC [5] [µg/mL] | MIC [6] [µg/mL] | MIC [7] [µg/mL] | IC50 [8] [µg/mL] |
| --- | --- | --- | --- | --- | --- | --- | --- | --- |
| O=c1cc(Cl)sn1-c1ccccc1 | 50 (≈ 236 µM) | 0.3 (≈ 1.42 µM) | 0.6 (≈ 2.83 µM) | 0.3 (≈ 1.42 µM) | 1.25 (≈ 5.91 µM) |  |  |  |
| O=C1OC(Cn2sccc2=O)CN1c1ccc(C(F)(F)F)cc1 (stereo not drawn) | 50 (≈ 145 µM) | 100 (≈ 290 µM) | 100 (≈ 290 µM) | 100 (≈ 290 µM) | 100 (≈ 290 µM) |  |  |  |
| O=C1OC(Cn2sccc2=O)CN1Cc1ccccc1 (stereo not drawn) | 0.5 (≈ 1.72 µM) | 0.5 (≈ 1.72 µM) | 12.5 (≈ 43.1 µM) | 12.5 (≈ 43.1 µM) | 12.5 (≈ 43.1 µM) | 12.5 (≈ 43.1 µM) | 8 (≈ 27.6 µM) | 273 (≈ 940 µM) |
| O=C1OC(Cn2sccc2=O)CN1c1cccc(F)c1 (stereo not drawn) | 50 (≈ 170 µM) | 100 (≈ 340 µM) | 100 (≈ 340 µM) | 100 (≈ 340 µM) | 100 (≈ 340 µM) |  |  |  |
| O=c1ccsn1-c1ccccc1 | 3.25 (≈ 18.3 µM) | 3.25 (≈ 18.3 µM) | 12.5 (≈ 70.5 µM) | 25 (≈ 141 µM) | 12.5 (≈ 70.5 µM) |  |  |  |
| O=C(O)c1cn(C2CC2)c2cc(N3CCNCC3)c(F)cc2c1=O [CIPROFLOXACIN] | 0.5 (≈ 1.51 µM) | 1 (≈ 3.02 µM) |  | 0.01 (≈ 0.0302 µM) | 0.01 (≈ 0.0302 µM) |  |  |  |
| CC(=O)NC[C@H]1CN(c2ccc(N3CCOCC3)c(F)c2)C(=O)O1 [LINEZOLID] |  | 0.03 (≈ 0.0889 µM) | > 100 | > 100 | > 100 |  | 2 (≈ 5.93 µM) | 465 (≈ 1380 µM) |
| CN[C@H](CC(C)C)C(=O)N[C@H]1C(=O)N[C@@H](CC(N)=O)C(=O)N[C@H]2C(=O)N[C@H]3C(=O)N[C@H](C(=O)N[C@H](C(=O)O)c4cc(O)cc(O)c4-c4cc3ccc4O)[C@H](O)c3ccc(c(Cl)c3)Oc3cc2cc(c3O[C@@H]2O[C@H](CO)[C@@H](O)[C@H](O)[C@H]2O[C@H]2C[C@](C)(N)[C@H](O)[C@H](C)O2)Oc2ccc(cc2Cl)[C@H]1O [VANCOMYCIN] | 0.75 (≈ 0.518 µM) | 0.75 (≈ 0.518 µM) | > 100 | > 100 | > 100 |  |  |  |

The next lines start with results.

| MIC [1] [µg/mL] | MIC [2] [µg/mL] | MIC [3] [µg/mL] | MIC [4] [µg/mL] | MIC [5] [µg/mL] | SMILES | MIC [6] [µg/mL] | MIC [7] [µg/mL] | IC50 [8] [µg/mL] |
| --- | --- | --- | --- | --- | --- | --- | --- | --- |
| 6 (≈ 30.7 µM) | 3.25 (≈ 16.6 µM) | 12.5 (≈ 64 µM) | 12.5 (≈ 64 µM) | 12.5 (≈ 64 µM) | O=c1ccsn1-c1cccc(F)c1 |  |  |  |
| 3 (≈ 14.2 µM) | 1.5 (≈ 7.09 µM) | 10 (≈ 47.2 µM) | 10 (≈ 47.2 µM) | 10 (≈ 47.2 µM) | O=c1ccsn1-c1ccc(Cl)cc1 |  |  |  |
| 0.1 (≈ 0.406 µM) | 0.1 (≈ 0.406 µM) | 0.3 (≈ 1.22 µM) | 0.3 (≈ 1.22 µM) | 0.6 (≈ 2.44 µM) | O=c1cc(Cl)sn1-c1ccc(Cl)cc1 |  |  |  |
| 10 (≈ 31.8 µM) | 10 (≈ 31.8 µM) | 25 (≈ 79.4 µM) | 25 (≈ 79.4 µM) | 12.5 (≈ 39.7 µM) | O=c1cc(Cl)sn1-c1ccc(N2CCOCC2)c(F)c1 |  |  |  |
| 12.5 (≈ 39.3 µM) | 25 (≈ 78.5 µM) | 50 (≈ 157 µM) | 50 (≈ 157 µM) | 100 (≈ 314 µM) | CC(=O)c1ccc(N2CC(Cn3sccc3=O)OC2=O)cc1 (stereo not drawn) |  |  |  |
| 12.5 (≈ 40.2 µM) | 12.5 (≈ 40.2 µM) | 12.5 (≈ 40.2 µM) | 12.5 (≈ 40.2 µM) | 12.5 (≈ 40.2 µM) | O=C1OC(Cn2sccc2=O)CN1c1cccc(Cl)c1 (stereo not drawn) |  |  |  |
| 1.5 (≈ 7.68 µM) | 3 (≈ 15.4 µM) | 6 (≈ 30.7 µM) | 12.5 (≈ 64 µM) | 12.5 (≈ 64 µM) | O=c1ccsn1-c1ccc(F)cc1 |  |  |  |
| 5 (≈ 17.9 µM) | 5 (≈ 17.9 µM) | 25 (≈ 89.4 µM) | 12.5 (≈ 44.7 µM) | 0.1 (≈ 0.358 µM) | O=c1cc(Cl)sn1-c1ccc(C(F)(F)F)cc1 |  |  |  |
| 12.5 (≈ 44.6 µM) | 10 (≈ 35.7 µM) | 25 (≈ 89.2 µM) | 25 (≈ 89.2 µM) | 25 (≈ 89.2 µM) | O=c1ccsn1-c1ccc(N2CCOCC2)c(F)c1 |  |  |  |
| 25 (≈ 131 µM) | 2 (≈ 10.5 µM) | 25 (≈ 131 µM) | 25 (≈ 131 µM) | 25 (≈ 131 µM) | Cc1ccc(-n2sccc2=O)cc1 |  |  |  |
